Results on 11 compounds are retold here after paper PMC9924264 (Journal of Medicinal Chemistry, 2023).

The structures appear in SMILES notation.

Test [1] deals with T1, BMPR2 kinase domain (Homo sapiens, UniProt Q13873).
T1 sequence (Q13873 188-517): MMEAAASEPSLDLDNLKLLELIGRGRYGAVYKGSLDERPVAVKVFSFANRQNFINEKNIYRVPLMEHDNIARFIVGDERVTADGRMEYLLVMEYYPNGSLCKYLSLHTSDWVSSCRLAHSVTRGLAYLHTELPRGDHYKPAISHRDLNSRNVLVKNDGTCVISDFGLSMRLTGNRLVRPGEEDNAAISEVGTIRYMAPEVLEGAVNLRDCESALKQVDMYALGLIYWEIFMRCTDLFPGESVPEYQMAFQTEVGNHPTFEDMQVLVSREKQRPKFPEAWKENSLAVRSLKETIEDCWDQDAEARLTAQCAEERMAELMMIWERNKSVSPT
The experiment in a line: BMPR2 Kinase-Glo kinase inhibition assay. The class given is biochemical. The note with it: for fold loss of BMPR2 potency: compared to parent CDD-1115 (CDD-1280: relative to CDD-1281). Summed up: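 Recombinant human BMPR2 kinase domain (aa188-517, C-terminal His-tag) expressed in E. coli and purified by affinity, anion-exchange and size-exclusion chromatography. Substrate-free ATPase end-point assay: 10 μM ATP, 0.02% Tween-20, kinase buffer, 30 min at 30 °C. Enzyme level optimized for linear initial velocity. Leftover ATP read by luciferase luminescence, with no-kinase controls. Kiapp from modified Morrison equation fit to normalized fractional activity, no inhibition mode assumed.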

The test system of test [2] is pSMAD1/5 in human umbilical vein endothelial cells (HUVECs). The experiment in a line: pSMAD1/5 Western blot, BMP9-stimulated HUVECs. The class given is cell-based. As to conditions: 25 μM, 30 min pretreatment, 0.5 ng/mL BMP9 15 min. Summed up: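 HUVECs, about 3 × 10^5 per well, starved overnight in Kaighn's F-12 with 0.5% FBS and 30 μg/mL endothelial cell growth supplement. Pretreated with inhibitors for 30 min, then given 0.5 ng/mL BMP9 for 15 min. Lysed with protease and phosphatase inhibitors. SDS-PAGE immunoblot for pSMAD1/5, SMAD1, SMAD5 and GAPDH, with densitometry. n = 3 biological replicates; one-way ANOVA with Tukey post hoc test.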

The target of a further test is WNK1 (Homo sapiens, UniProt Q9H4A3). Briefly: ThermoFisher Kd Elect screening. Format: binding.
In the next test the target is WNK2 (Homo sapiens, UniProt Q9Y3S1). Briefly: ThermoFisher Kd Elect screening. Format: binding.
The target in test [3] is T1, BMPR2 kinase domain. The experiment in a line: Thermal shift assay. Format: binding. As to conditions: 50 μM compound; BMPR2 alone Tm 52.1 °C. In outline: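 Purified BMPR2 kinase domain (1 μg) in 50 mM Tris–HCl pH 7.5, 150 mM NaCl with 50 μM test compound and 5× SYPRO Orange. Heated 20 to 95 °C, fluorescence read every 10 s. Tm taken from the unfolding curve; three technical replicates averaged.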

The target in another test is ACVRL1 (ALK1) (Homo sapiens, UniProt P37023). The experiment in a line: ThermoFisher SelectScreen LanthaScreen assay. Format: binding. The note with it: ALK1, text.
For another test, the target named is T2, ACVR1 (ALK2) (Homo sapiens, UniProt Q04771).
T2 sequence (Q04771 21-509): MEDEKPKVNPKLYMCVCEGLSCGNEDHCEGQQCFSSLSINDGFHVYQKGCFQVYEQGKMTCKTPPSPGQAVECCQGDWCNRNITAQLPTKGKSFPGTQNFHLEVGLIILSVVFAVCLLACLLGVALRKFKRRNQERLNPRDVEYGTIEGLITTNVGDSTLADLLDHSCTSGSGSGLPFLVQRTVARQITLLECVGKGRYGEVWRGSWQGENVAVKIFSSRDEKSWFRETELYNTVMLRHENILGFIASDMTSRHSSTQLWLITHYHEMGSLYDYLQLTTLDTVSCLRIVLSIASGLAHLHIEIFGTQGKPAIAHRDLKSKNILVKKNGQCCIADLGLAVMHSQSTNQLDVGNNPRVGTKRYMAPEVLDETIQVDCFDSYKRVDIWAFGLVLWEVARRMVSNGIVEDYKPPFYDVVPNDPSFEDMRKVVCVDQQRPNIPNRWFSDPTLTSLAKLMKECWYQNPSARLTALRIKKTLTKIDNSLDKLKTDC
The experiment in a line: ThermoFisher SelectScreen LanthaScreen assay. The note with it: ALK2, text. The class given is binding.

A further test concerns the target BMPR1A (ALK3) (Homo sapiens, UniProt P36894). Briefly: ThermoFisher SelectScreen LanthaScreen assay. Format: binding.
The next test concerns the target T3, ACVR1B (ALK4) (Homo sapiens, UniProt P36896).
T3 sequence (P36896 24-505): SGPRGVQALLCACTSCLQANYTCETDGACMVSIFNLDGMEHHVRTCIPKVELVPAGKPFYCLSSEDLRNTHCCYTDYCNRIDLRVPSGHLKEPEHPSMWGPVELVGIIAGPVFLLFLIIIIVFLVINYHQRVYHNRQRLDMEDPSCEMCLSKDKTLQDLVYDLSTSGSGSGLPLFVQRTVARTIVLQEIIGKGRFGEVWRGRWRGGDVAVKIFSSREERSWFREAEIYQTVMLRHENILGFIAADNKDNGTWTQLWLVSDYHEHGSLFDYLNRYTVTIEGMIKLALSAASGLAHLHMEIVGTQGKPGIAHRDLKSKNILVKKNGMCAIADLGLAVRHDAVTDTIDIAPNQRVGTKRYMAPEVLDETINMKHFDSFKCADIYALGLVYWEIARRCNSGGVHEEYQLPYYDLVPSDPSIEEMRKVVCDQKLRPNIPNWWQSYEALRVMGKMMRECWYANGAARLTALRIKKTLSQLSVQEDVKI
Briefly: ThermoFisher SelectScreen Z’-LYTE assay. The class given is biochemical. The note with it: N/A = not active.

The target of another test is T4, TGFBR1 (ALK5) (Homo sapiens, UniProt P36897).
T4 sequence (P36897 34-503): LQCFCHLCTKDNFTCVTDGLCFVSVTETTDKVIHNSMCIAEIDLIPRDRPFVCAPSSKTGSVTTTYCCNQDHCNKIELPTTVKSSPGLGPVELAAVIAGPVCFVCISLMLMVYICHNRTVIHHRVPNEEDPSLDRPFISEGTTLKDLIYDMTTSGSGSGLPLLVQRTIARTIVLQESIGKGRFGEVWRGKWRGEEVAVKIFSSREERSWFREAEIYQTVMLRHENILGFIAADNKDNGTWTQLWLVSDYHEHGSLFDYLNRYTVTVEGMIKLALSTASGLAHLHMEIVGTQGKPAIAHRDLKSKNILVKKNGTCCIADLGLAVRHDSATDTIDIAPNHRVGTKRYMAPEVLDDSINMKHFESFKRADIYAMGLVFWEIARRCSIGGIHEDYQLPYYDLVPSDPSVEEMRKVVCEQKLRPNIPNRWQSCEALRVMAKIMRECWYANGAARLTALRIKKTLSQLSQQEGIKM
The experiment in a line: ThermoFisher SelectScreen LanthaScreen assay. The class given is binding.

The next test deals with BMPR1B (ALK6) (Homo sapiens, UniProt O00238). The experiment in a line: ThermoFisher SelectScreen LanthaScreen assay. The class given is binding.
The next test has as its target TGFBR2 (Homo sapiens, UniProt P37173). Briefly: ThermoFisher SelectScreen LanthaScreen assay. Format: binding.
A further test concerns the target ACVR2A (Homo sapiens, UniProt P27037). The experiment in a line: ThermoFisher SelectScreen LanthaScreen assay. The class given is binding. As to conditions: N/A = not active. Summed up: (§1)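 Outsourced kinase profiling in TR-FRET binding format, measuring displacement of a tight-binding tracer from the kinase by test compound. IC50 reported.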
In the next test the target is ACVR2B (Homo sapiens, UniProt Q13705). Briefly: ThermoFisher SelectScreen LanthaScreen assay. Format: binding. As to conditions: N/A = not active. In outline: as §1
ACVR2B, sequence (Q13705 19-512): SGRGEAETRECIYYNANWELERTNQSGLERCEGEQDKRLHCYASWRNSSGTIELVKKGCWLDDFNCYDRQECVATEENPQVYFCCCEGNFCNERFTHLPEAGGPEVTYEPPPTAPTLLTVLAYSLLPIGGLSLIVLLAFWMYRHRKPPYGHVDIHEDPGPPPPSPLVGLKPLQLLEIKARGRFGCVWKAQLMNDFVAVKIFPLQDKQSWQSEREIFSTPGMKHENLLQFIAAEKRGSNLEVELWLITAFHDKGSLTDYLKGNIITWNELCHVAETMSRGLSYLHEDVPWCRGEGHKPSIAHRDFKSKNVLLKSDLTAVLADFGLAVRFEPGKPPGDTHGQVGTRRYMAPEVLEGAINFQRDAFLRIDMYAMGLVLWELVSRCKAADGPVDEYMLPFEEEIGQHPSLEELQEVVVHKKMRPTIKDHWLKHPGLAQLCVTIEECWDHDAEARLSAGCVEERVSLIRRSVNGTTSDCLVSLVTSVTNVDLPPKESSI

TGFBR2, sequence (P37173 23-567): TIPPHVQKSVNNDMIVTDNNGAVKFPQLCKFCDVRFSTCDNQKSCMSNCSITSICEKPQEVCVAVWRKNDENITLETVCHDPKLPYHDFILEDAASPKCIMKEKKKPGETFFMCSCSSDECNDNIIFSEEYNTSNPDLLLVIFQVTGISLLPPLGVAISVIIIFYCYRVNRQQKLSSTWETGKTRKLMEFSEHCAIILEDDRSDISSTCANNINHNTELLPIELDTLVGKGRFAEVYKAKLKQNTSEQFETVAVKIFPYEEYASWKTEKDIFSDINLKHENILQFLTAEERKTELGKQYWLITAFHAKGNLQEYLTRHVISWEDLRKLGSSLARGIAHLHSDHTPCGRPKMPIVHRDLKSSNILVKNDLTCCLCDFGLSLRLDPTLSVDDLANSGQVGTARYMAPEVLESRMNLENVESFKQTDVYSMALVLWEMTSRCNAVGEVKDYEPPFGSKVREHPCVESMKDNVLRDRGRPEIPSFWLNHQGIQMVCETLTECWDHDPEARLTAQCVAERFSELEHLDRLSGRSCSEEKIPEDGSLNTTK
BMPR1B (ALK6), sequence (O00238 14-502): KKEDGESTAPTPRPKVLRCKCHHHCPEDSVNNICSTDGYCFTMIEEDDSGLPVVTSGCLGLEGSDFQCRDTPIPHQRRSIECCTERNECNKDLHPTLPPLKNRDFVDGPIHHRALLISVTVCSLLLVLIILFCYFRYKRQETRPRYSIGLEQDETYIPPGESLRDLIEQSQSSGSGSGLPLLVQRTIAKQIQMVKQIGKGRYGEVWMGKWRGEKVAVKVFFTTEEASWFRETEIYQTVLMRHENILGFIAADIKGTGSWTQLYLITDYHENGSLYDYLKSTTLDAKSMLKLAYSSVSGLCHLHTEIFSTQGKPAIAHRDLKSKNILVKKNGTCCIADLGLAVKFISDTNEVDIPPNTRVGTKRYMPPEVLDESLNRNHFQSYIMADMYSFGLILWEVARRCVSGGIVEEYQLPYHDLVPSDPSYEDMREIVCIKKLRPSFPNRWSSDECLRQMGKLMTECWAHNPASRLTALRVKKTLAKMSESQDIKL
BMPR1A (ALK3), sequence (P36894 24-532): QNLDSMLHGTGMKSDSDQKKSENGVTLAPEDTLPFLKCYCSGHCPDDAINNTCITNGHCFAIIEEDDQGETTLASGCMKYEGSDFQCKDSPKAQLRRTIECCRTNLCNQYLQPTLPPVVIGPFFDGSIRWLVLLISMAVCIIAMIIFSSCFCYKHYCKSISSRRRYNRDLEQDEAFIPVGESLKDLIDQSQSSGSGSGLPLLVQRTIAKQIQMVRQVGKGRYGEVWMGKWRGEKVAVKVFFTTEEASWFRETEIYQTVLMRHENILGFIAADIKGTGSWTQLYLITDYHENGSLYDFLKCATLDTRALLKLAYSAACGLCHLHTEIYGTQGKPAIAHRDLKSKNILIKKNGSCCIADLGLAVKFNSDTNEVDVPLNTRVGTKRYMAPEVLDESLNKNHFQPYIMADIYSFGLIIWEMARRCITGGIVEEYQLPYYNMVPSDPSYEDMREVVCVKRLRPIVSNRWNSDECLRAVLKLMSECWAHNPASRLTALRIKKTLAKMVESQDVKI
WNK2, sequence (Q9Y3S1 whole entry, the tested form may be a part): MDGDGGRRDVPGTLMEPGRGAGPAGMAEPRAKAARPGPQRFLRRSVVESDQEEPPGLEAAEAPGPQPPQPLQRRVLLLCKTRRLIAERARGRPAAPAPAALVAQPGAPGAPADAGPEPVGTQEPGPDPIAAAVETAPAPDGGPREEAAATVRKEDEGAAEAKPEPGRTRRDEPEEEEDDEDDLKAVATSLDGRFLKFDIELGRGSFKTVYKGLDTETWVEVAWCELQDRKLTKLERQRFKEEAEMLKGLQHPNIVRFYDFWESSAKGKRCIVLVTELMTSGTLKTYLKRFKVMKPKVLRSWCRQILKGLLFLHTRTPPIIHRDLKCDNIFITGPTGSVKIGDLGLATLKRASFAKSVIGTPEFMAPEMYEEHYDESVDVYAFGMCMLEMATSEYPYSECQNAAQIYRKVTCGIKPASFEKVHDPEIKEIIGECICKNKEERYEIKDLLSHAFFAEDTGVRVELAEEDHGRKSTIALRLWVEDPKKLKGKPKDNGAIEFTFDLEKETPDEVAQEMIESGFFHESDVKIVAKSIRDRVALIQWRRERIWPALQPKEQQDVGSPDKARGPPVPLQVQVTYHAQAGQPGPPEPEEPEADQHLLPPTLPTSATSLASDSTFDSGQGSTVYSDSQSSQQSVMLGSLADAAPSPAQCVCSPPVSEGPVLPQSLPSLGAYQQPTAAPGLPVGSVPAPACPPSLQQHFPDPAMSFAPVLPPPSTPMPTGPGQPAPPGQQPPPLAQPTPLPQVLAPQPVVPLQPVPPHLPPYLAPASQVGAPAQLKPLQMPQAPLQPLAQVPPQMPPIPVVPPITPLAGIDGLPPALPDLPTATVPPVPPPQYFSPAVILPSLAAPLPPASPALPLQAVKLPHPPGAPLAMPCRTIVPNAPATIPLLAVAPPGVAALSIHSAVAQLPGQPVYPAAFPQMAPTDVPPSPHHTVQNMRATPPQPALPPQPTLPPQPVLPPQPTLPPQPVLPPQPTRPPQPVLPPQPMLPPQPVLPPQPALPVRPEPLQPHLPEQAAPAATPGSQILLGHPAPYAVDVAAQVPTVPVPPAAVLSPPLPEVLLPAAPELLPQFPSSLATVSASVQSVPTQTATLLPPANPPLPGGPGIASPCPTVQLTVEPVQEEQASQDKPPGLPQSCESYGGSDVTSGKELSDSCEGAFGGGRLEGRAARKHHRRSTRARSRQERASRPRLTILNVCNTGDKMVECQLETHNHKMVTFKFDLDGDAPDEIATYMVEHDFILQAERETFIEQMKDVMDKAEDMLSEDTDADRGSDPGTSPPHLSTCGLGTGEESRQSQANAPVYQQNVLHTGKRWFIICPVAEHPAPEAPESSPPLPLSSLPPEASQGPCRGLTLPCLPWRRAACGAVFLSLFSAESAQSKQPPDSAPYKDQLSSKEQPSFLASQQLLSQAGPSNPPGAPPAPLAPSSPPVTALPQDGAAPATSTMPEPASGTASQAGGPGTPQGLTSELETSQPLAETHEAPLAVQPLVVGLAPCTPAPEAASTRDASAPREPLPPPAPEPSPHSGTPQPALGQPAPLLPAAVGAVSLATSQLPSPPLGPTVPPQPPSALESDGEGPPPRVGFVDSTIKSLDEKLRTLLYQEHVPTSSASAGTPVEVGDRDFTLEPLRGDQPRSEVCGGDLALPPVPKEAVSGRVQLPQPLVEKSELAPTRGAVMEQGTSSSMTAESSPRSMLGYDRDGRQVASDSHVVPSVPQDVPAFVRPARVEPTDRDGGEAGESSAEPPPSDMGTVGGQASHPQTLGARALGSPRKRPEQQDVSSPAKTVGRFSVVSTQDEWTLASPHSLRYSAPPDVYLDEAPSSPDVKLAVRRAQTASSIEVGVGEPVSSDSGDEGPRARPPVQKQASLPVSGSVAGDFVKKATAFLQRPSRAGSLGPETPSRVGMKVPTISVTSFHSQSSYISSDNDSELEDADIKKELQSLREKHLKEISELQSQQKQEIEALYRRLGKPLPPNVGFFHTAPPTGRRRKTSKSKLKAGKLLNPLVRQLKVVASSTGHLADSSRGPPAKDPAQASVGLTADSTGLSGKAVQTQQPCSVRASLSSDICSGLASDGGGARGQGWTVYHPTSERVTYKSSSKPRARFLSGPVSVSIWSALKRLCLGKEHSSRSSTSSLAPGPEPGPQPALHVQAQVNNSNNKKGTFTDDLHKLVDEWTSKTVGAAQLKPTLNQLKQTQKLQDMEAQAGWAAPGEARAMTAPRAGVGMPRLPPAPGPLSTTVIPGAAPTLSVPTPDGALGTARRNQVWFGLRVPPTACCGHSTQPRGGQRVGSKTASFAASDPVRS
ACVR2A, sequence (P27037 20-513): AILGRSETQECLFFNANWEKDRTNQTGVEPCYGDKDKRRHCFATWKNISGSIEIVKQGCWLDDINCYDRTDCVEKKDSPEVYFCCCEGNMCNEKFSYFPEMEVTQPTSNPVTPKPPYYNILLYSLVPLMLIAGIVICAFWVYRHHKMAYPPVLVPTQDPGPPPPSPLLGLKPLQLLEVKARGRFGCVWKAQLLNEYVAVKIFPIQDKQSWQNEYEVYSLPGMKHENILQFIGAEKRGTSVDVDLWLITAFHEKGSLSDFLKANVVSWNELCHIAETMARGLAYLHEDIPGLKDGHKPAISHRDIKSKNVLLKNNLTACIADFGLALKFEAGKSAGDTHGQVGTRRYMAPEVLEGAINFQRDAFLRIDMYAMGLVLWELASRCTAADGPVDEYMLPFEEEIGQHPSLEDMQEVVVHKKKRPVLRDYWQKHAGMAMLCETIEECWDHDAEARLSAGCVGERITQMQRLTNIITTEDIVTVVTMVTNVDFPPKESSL

In the case of `COc1cnc(Nc2cccc(S(N)(=O)=O)c2)nc1N1CCNCC1` [CDD-1497, 3-((5-Methoxy-4-(piperazin-1-yl)pyrimidin-2-yl)amino)benzenesulfonamide], at BMPR2 kinase domain [1] (compared to parent CDD-1431), the “fold drop in BMPR2 potency” value was found to be 12 fold.
As for `COc1cnc(Nc2cccc(S(N)(=O)=O)c2)nc1N1CCN(c2ccccc2)C(=O)C1` [CDD-1653, 3-((5-Methoxy-4-(3-oxo-4-phenylpiperazin-1-yl)pyrimidin-2-yl)amino)benzenesulfonamide], the “phosphorylation of SMAD1/5 (pSMAD1/5)” value in test [2] is reported as “significantly decreased”. Moreover, the Kd at WNK1 and at WNK2 was above 3 µM throughout.
As for `Cn1c(-c2ccc3cnccc3c2)nc2ccc(C(=O)NCc3cccc(C(N)=O)c3)cc21` [CDD-1280, N-(3-Carbamoylbenzyl)-2-(isoquinolin-6-yl)-1-methyl-1H-benzo[d]imidazole-6-carboxamide], the “fold loss of BMPR2 potency” value on BMPR2 kinase domain [1] came out at 2.7 fold.
As for `CNC(=O)[C@@H]1CC[C@@H](n2c(-c3cccc(Cl)c3)nc3ccc(C(=O)NCc4cccc(C(N)=O)c4)cc32)C1` [CDD-1284, N-(3-Carbamoylbenzyl)-2-(3-chlorophenyl)-1-((1R,3R)-3-(methylcarbamoyl)cyclopentyl)-1H-benzo[d]imidazole-6-carboxamide], the “fold loss of BMPR2 potency” value at BMPR2 kinase domain [1] was found to be 160 fold.
As for `CNC(=O)CCc1ccc(C(=O)NCc2cccc(N3CCN(c4nc(Nc5cccc(S(N)(=O)=O)c5)ncc4OC)CC3)c2)cc1` [CDD-1431, N-(3-(4-(5-Methoxy-2-((3-sulfamoylphenyl)amino)pyrimidin-4-yl)piperazin-1-yl)benzyl)-4-(3-(methylamino)-3-oxopropyl)benzamide], the “melting temperature (Tm)” value at BMPR2 kinase domain [3] is 66.0 °C.
With `CNC(=O)[C@@H]1CC[C@@H](n2c(-c3ccc4cnccc4c3)nc3ccc(C(=O)NCc4ccccc4)cc32)C1` [CDD-1283, N-Benzyl-2-(isoquinolin-6-yl)-1-((1R,3R)-3-(methylcarbamoyl)cyclopentyl)-1H-benzo[d]imidazole-6-carboxamide], the “fold loss of BMPR2 potency” value on BMPR2 kinase domain [1] was 6.2 fold.
On the same count and under the same terms, to `CNC(=O)c1ccc2nc(-c3ccc4cnccc4c3)n([C@@H]3CC[C@@H](C(=O)NC)C3)c2c1` [CDD-1282, 2-(Isoquinolin-6-yl)-N-methyl-1-((1R,3R)-3-(methylcarbamoyl)cyclopentyl)-1H-benzo[d]imidazole-6-carboxamide] belongs “complete loss of potency”.
Regarding `CCOc1cnc(Nc2cccc(S(N)(=O)=O)c2)nc1N1CCN(c2ccccc2)C(=O)C1` [CDD-1703, 3-((5-Ethoxy-4-(3-oxo-4-phenylpiperazin-1-yl)pyrimidin-2-yl)amino)benzenesulfonamide], at BMPR2 kinase domain [1] (compared to parent CDD-1431), the “fold improved BMPR2 potency” value stood at 4 fold.
With `CNC(=O)[C@@H]1CC[C@@H](n2c(-c3cc(Cl)cc(Cl)c3)nc3ccc(C(=O)NCc4cccc(C(N)=O)c4)cc32)C1` [CDD-1285, N-(3-Carbamoylbenzyl)-2-(3,5-dichlorophenyl)-1-((1R,3R)-3-(methylcarba-moyl)cyclopentyl)-1H-benzo[d]imidazole-6-carboxamide], the “fold loss of BMPR2 potency” value at BMPR2 kinase domain [1] is 160 fold.
As for `COc1cnc(Nc2cccc(S(N)(=O)=O)c2)nc1N1CCN(c2ccccc2)CC1` [CDD-1496, 3-((5-Methoxy-4-(4-phenylpiperazin-1-yl)pyrimidin-2-yl)amino)benzenesulfonamide], the “fold drop in BMPR2 potency” value at BMPR2 kinase domain [1] (compared to parent CDD-1431) is given as 2 fold. Besides, the “phosphorylation of SMAD1/5 (pSMAD1/5)” value in test [2] was “significantly decreased”.
Turning to `CNC(=O)[C@@H]1CC[C@@H](n2c(-c3ccc4cnccc4c3)nc3ccc(C(=O)NCc4cccc(C(N)=O)c4)cc32)C1` [CDD-1115, N-(3-Carbamoylbenzyl)-2-(isoquinolin-6-yl)-1-((1R,3R)-3-(methylcarbamoyl)cyclopentyl)-1H-benzo[d]imidazole-6-carboxamide], the “melting temperature (Tm)” value at BMPR2 kinase domain [3] is 67.8 °C. Moreover, the “selectivity over BMPR2” value at ACVRL1 (ALK1) was above 100 fold; on ACVR1 (ALK2), above 100 fold; on BMPR1A (ALK3) (ALK3, text) it was above 555 fold; on TGFBR1 (ALK5) (ALK5, text), above 555 fold; on BMPR1B (ALK6) (ALK6, text) it was above 555 fold; at TGFBR2 (TGFBR2, text) it was above 555 fold. For the same compound, the selectivity at BMPR1A (ALK3) (ALK3 vs BMPR2), at TGFBR1 (ALK5) (ALK5 vs BMPR2), at BMPR1B (ALK6) (ALK6 vs BMPR2) and at TGFBR2 (TGFBR2 vs BMPR2) was above 555× in each case. The IC50 result on ACVR1B (ALK4) was “inactive”; against TGFBR2, above 1 µM; at ACVR2A, “inactive”; against ACVR2B, “inactive”.
